Measurements reported in ChEMBL document CHEMBL1125633, “1H-imidazo[4,5-c]quinolin-4-amines: novel non-xanthine adenosine antagonists” (J Med Chem, 1991).

Experiments:
[1] = molecular target: T1, Adenosine receptor A1 (Rattus norvegicus, UniProt P25099); test: Displacement of [3H]CPX from adenosine A1 receptor of rat brain cortical membrane
T1 sequence (P25099 whole entry): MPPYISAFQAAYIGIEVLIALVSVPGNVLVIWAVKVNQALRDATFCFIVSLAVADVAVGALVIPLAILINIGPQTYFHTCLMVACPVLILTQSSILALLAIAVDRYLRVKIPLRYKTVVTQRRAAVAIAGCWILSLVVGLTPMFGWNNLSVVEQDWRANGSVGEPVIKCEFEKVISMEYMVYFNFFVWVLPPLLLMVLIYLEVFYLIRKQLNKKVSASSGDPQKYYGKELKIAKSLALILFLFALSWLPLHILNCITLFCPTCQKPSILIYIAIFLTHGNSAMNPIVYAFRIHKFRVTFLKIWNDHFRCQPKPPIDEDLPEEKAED

[2] = molecular target: T2, Adenosine receptor A1 (Bos taurus, UniProt P28190); test: Displacement of [3H]CPX from adenosine A1 receptor of calf brain cortical membrane
T2 sequence (P28190 whole entry): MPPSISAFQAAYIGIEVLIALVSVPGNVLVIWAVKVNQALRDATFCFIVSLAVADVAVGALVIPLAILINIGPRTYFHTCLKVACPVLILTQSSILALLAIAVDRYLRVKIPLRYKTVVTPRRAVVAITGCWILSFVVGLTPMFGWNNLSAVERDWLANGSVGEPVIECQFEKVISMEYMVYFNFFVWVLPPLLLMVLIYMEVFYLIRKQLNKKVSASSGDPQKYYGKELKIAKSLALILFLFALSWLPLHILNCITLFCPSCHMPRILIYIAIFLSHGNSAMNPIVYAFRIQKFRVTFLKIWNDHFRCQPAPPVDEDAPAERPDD
Method in brief: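 Calf brain cortical membranes, about 15 μg protein, incubated with 0.1 nM [3H]CPX in 50 mM Tris-HCl pH 7.4 for 1 h at 25 °C in duplicate. Nonspecific binding was defined with 10 μM R-PIA. DMSO was at most 1% final. Filter-bound radioactivity was counted. Means of three experiments.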

[3] = molecular target: Adenosine receptors; A1 & A2 (Rattus norvegicus) (UniProt P29276+P25099+P30543); test: Ratio of Ki for adenosine A2 and A1 receptors; format: protein assay
[4] = molecular target: T3, Adenosine A2 receptor (Rattus norvegicus, UniProt P29276+P30543); test: (§1) Binding affinity for adenosine A2 receptor using [3H]NECA in rat striatal membrane; format: cell membranes, Striatum
[5] = molecular target: T3, Adenosine A2 receptor; test: as §1; format: cell membranes, Striatum; remark: listed apart in the source
Method in brief: (§2)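 Rat striatal membranes from male Wistar rats, treated with 2 IU/mL adenosine deaminase for 30 min at 37 °C. Binding used about 50 μg protein and 4 nM [3H]NECA in 50 mM Tris-HCl, 10 mM MgCl2, pH 7.7, with 50 nM CPA added to block A1 sites. Nonspecific binding was defined with 100 μM CPA. Incubation 1 h at 25 °C in duplicate, ended by filtration and scintillation counting.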

[6] = molecular target: Adenosine A2 receptor (Rattus norvegicus) (UniProt P29276+P30543); test: Inhibitory binding activity for adenosine A2 receptor using [3H]NECA in rat striatal membrane at 1 uM; format: cell membranes; settings: Striatum; method in brief: as §2

Ki [1] [nM] | Ki [2] [nM] | Ratio [3] | Ki [4] [nM] | Ki [5] [nM] | inhibition [6] [%] | Structure (SMILES)
270 | 290 | 3 | 740 | – | – | Nc1[nH]c2ccccc2c2nc(C3CCCC3)nc1-2
310 | 74 | 2.6 | 810 | – | – | C[C@H](Cc1ccccc1)Nc1[nH]c2ccccc2c2ncnc1-2
1600 | 1700 | 0.9 | – | 1400 | – | Nc1[nH]c2ccccc2c2ncnc1-2
460 | 50 | – | – | – | 9 | c1ccc(Nc2[nH]c3ccccc3c3nc(-c4ccccc4)nc2-3)cc1
43 | 10 | 6.7 | 290 | – | – | c1ccc2c3ncnc-3c(NC3CCCC3)[nH]c2c1
10 | 1.5 | – | 450 | – | – | c1ccc(-c2nc3c(NC4CCCC4)[nH]c4ccccc4c-3n2)cc1
1500 | 460 | 1.9 | 2800 | – | – | C[C@@H](Cc1ccccc1)Nc1[nH]c2ccccc2c2ncnc1-2
2100 | 490 | 5 | – | 10500 | – | c1ccc(Nc2[nH]c3ccccc3c3ncnc2-3)cc1
34 | 17 | – | 290 | – | – | Nc1[nH]c2ccccc2c2nc(-c3ccccc3)nc1-2
230 | 23 | – | – | – | 6 | c1ccc(Nc2nc3ccccc3c3[nH]c(C4CCCC4)nc23)cc1
39 | 9.1 | – | 450 | – | – | c1ccc2c3nc(C4CCCC4)nc-3c(NC3CCCC3)[nH]c2c1
